# Active and inactive are the calls of the source. The rule behind the calls is not given here.
# Legend:
# RD = assay: Cytotoxicity against human RD cells assessed as reduction in cell viability at 5 to 40 uM after 24 hrs by LDH release assay; assay type: cell-based
# How it was run: (§1)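 HEK 293 and RD cells were grown in DMEM with 10% FBS at 37°C, 5% CO2, and seeded the day before at 50,000 (HEK 293) or 20,000 (RD) cells per well. Compounds (5 mM DMSO stock) were added at 5–40 μM for 24 h, with 0.8% DMSO in all wells. LDH release was normalised to untreated cells and 3 h lysis-buffer controls. Run in triplicate.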
# Pseudomonas aeruginosa [1] = assay: Antibiofilm activity against Pseudomonas aeruginosa PA14 assessed as removal of biomass at 20 uM preincubated for 24 hrs measured after 2 hrs by SYTO/propidium iodide double-staining-based confocal laser scanning microscopic analysis relative to control; assay type: functional
# Pseudomonas aeruginosa [2] = assay: Antibiofilm activity against Pseudomonas aeruginosa PA14 assessed as total live biofilm biomass eradication at 20 uM preincubated for 24 hrs measured after 2 hrs by SYTO/propidium iodide double-staining-based confocal laser scanning microscopic analysis relative to control; assay type: functional
# Pseudomonas aeruginosa [3] = assay: Effect on Pseudomonas aeruginosa PA14 assessed as dead cells at 20 uM preincubated for 24 hrs measured after 2 hrs (reference value: 4%); assay type: organism-based
# Pseudomonas aeruginosa [4] = assay: Inhibition of planktonic growth of Pseudomonas aeruginosa PA14 after 24 hrs by broth microdilution method; assay type: organism-based; details: in vitro
# How it was run: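 Broth microdilution in polypropylene microtiter plates. Compounds added as DMSO solutions, inoculum 5×10^5 CFU/mL final, incubated 37 °C for 24 h. MIC taken as the lowest concentration with no visible growth.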
# Pseudomonas aeruginosa [5] = assay: Antibiofilm activity against Pseudomonas aeruginosa PA14 assessed as dispersion of bacteria from biofilms at 20 uM after 2 to 3 hrs; assay type: functional, organism-based
# How it was run: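 PA14 biofilms grown 2 days in flow cells at 37°C, then exposed to 20 μM compound. Dispersed cells were collected from chamber effluent at set times, plated on Pseudomonas Isolation Agar and incubated at 37°C. CFU/mL was counted the next day, and fold-change in dispersed viable cells was calculated against untreated PA14 effluent.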
# HEK293 = assay: Cytotoxicity against HEK293 cells assessed as reduction in cell viability at 5 to 40 uM after 24 hrs by LDH release assay; assay type: cell-based; details: human, hek293, 24 h; how it was run: as §1
# Pseudomonas aeruginosa [6] = assay: Antibiofilm activity against Pseudomonas aeruginosa PA14 assessed as dispersion of bacteria from biofilms at 20 uM after 18.5 hrs relative to control; assay type: functional
# How it was run: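 PA14 biofilms pre-grown 2 days at 37°C in flow cells, then treated with 20 μM compound. Dispersed cells collected from chamber effluent at set times, plated on Pseudomonas Isolation Agar at 37°C, counted next day as CFU/mL. Fold change in viable dispersed cells calculated against untreated PA14 biofilms.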
# Pseudomonas aeruginosa [7] = assay: Inhibition of planktonic growth of Pseudomonas aeruginosa PA14 assessed as reduction of colony forming units after 24 hrs; assay type: organism-based
# How it was run: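 Overnight PA14 cultures were diluted 1:100 with or without compound (0–160 μM) and incubated 24 h. Samples were then 10-fold serially diluted and plated on LB agar, grown overnight at 37°C, and CFU were counted.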
# Pseudomonas aeruginosa [8] = assay: Antibiofilm activity against Pseudomonas aeruginosa PA14 assessed as removal of mature biofilm at 40 uM preincubated for 24 hrs measured after 2 hrs by SYTO/propidium iodide double-staining-based confocal laser scanning microscopic analysis relative to control; assay type: functional
SMILES,MIC (Pseudomonas aeruginosa [4]) [µM],MIC (Pseudomonas aeruginosa [7]) [µM],Activity (RD),Activity (Pseudomonas aeruginosa [1]) [%],Activity (Pseudomonas aeruginosa [2]) [%],Activity (Pseudomonas aeruginosa [3]) [%],Activity (Pseudomonas aeruginosa [5]),Activity (HEK293),fold change (FC) (Pseudomonas aeruginosa [6]),Activity (Pseudomonas aeruginosa [8])
CC1(C)CC(C(=O)N2CCN(c3cc4c(cc3F)c(=O)c(C(=O)O)cn4C3CC3)CC2)CC(C)(C)N1[O],312,–,Non-Toxic,37,41,6,Active,Non-Toxic,–,–
CC1(C)CC(C(=O)N2CCN(c3cc4c(cc3F)c(=O)c(C(=O)O)cn4C3CC3)CC2)C(C)(C)N1[O] (stereo not drawn),160,–,–,67,67,0,–,–,–,–
O=C(O)c1cn(C2CC2)c2cc(N3CCNCC3)c(F)cc2c1=O [CIPROFLOXACIN],0.5,–,–,–,–,–,–,–,–,–
CC1(C)CC(N2CCN(c3cc4c(cc3F)c(=O)c(C(=O)O)cn4C3CC3)CC2)CC(C)(C)N1[O],–,–,–,–,80,50,–,–,–,<=95%

# More lines, main results first:
MIC (Pseudomonas aeruginosa [4]) [µM],MIC (Pseudomonas aeruginosa [7]) [µM],SMILES,Activity (RD),Activity (Pseudomonas aeruginosa [1]) [%],Activity (Pseudomonas aeruginosa [2]) [%],Activity (Pseudomonas aeruginosa [3]) [%],Activity (Pseudomonas aeruginosa [5]),Activity (HEK293),fold change (FC) (Pseudomonas aeruginosa [6]),Activity (Pseudomonas aeruginosa [8])
> 303,–,CON1C(C)(C)CC(C(=O)N2CCN(c3cc4c(cc3F)c(=O)c(C(=O)O)cn4C3CC3)CC2)CC1(C)C,Non-Toxic,17,30,16,–,Non-Toxic,0,–
> 284,> 160,CON1C(C)(C)c2ccc(C(=O)N3CCN(c4cc5c(cc4F)c(=O)c(C(=O)O)cn5C4CC4)CC3)cc2C1(C)C,Non-Toxic,53,54,2,–,Non-Toxic,–,–
311,–,CON1C(C)(C)CC(C(=O)N2CCN(c3cc4c(cc3F)c(=O)c(C(=O)O)cn4C3CC3)CC2)C1(C)C (stereo not drawn),–,24,31,9,–,–,–,–
